Results as given in ChEMBL document CHEMBL1142233, “Treatment of diabetes and atherosclerosis by inhibiting fatty-acid-binding protein aP2” (2007).
Active and inactive are the calls of the source. The calls are words filed in the database; no cut-off is given here.

Legend:
Mus musculus [1] = experiment: Decrease in IL6 expression in ob/ob mouse adipose tissue at 40 mg/kg/day, po; format: functional, organism-based
Mus musculus [2] = experiment: Effect on adiponectin level in 5-week old apoE-/- C57BL/6J mouse fed on western diet and 15 mg/kg/day, po drug simultaneously in 5-11 week early intervention study; format: functional
Method in brief: (§1)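 Male Apoe−/− mice on western diet (21% fat, 0.21% cholesterol) from 4–5 weeks of age. Oral gavage for 6 weeks from age 5 or 12 weeks; vehicle 10% 1-methyl-2-pyrrolidone, 5% cremophor EL with ethanol in water. Blood taken after 6 h fast before and after treatment. Glucose by meter; insulin by ELISA; lipids and glycerol colorimetric.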

Mus musculus [3] = experiment: Effect on body weight in 5-week old apoE-/- C57BL/6J mouse fed on western diet and administered with 15 mg/kg/day, po drug at 12 week in 12-18 week late intervention study; format: functional
Mus musculus [4] = experiment: Effect on insulin level in 5-week old apoE-/- C57BL/6J mouse fed on western diet and 15 mg/kg/day, po drug simultaneously in 5-11 week early intervention study; format: functional; method in brief: as §1
Mus musculus [5] = experiment: Increase in glucose uptake in epididymal fat in ob/ob mouse at 40 mg/kg/day, po after 4 weeks by hyperinsulinemic-euglycaemic clamp studies relative to control; format: functional, organism-based
Method in brief: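 Ob/ob mice after 4 weeks of treatment, jugular catheterized 4 days earlier. Clamp with insulin at 12.5 mU kg⁻¹ min⁻¹, variable 25% glucose to hold basal glucose, and ³H-glucose at 0.1 μCi min⁻¹ with 2-¹⁴C-DG. Tissue uptake computed from the fitted plasma 2-¹⁴C-DG curve and tissue 2-¹⁴C-DG-6-phosphate content. n = 7 and 9.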

Mus musculus [6] = experiment: Inhibition of JNK1 activity in ob/ob mouse liver at 40 mg/kg/day, po relative to control; format: functional, organism-based
Method in brief: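 Liver lysates (500–1,000 μg protein) from ob/ob mice gavaged at 40 mg kg⁻¹ d⁻¹ were immunoprecipitated with JNK1 antibody. The beads were incubated with 10 μCi ³²P-γATP, 10 μM ATP and 5 μg c-jun fusion protein in Hepes pH 7.4/MgCl₂ buffer at 30 °C for 20 min. The reaction was stopped with Laemmli buffer and quantified.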

Mus musculus [7] = experiment: Increase in glucose metabolism in ob/ob mouse at 40 mg/kg/day, po after 4 weeks by glucose tolerance test; format: functional, organism-based
Method in brief: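 Male ob/ob mice after 4 weeks of daily 40 mg kg⁻¹ oral gavage (started at 8 weeks), n = 6 per group. Glucose tolerance tested with 0.5 g kg⁻¹ intraperitoneal glucose after an overnight fast.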

[8] = Reduction of TNF expression in mouse aP2+/+ macrophage cells relative to control; format: functional, cell-based
Method in brief: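 Mouse aP2⁺/⁺ and aP2-reconstituted aP2⁻/⁻ macrophage lines were grown in RPMI with FBS or 5% LPDS, with inhibitor in DMSO or vehicle. Mcp-1, Il1β, Il6 and Tnf mRNA were measured by SYBR Green qRT-PCR (annealing at 58 °C, 50 cycles), normalized to 18s rRNA and then to untreated cells. Mean ± s.e.m.; at least triplicate.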

Mus musculus [9] = experiment: Decrease in triglyceride level in ob/ob mouse at 40 mg/kg/day, po after 6 weeks relative to control; format: functional
Mus musculus [10] = experiment: Increase in insulin-stimulated IRbeta tyrosine 1162/1163 phosphorylation in ob/ob mouse liver at 40 mg/kg/day, po relative to control; format: functional, organism-based
Method in brief: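 Male ob/ob mice got 40 mg kg⁻¹ d⁻¹ by oral gavage or vehicle. After a 6 h fast under tribromoethanol anaesthesia, portal-vein insulin (2 IU kg⁻¹) or PBS was given. Liver was removed 3 min later, lysed and western-blotted for IRβ pTyr1162/1163 and AKT pSer473 against total IRβ and AKT, then quantified.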

Mus musculus [11] = experiment: Increase in adiponectin level in ob/ob mouse plasma at 40 mg/kg/day, po after 6 weeks relative to control; format: functional, organism-based
Method in brief: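 Plasma from male ob/ob mice after 6 weeks of daily oral gavage (started at 8 weeks), 6 h fasted, n = 6 per group. Adiponectin measured by ELISA.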

Adipocyte = experiment: Decrease in fatty acid uptake in FABP-deficient mouse adipocytes reconstituted with exogenous aP2 after 24 hrs; format: functional, cell-based
Method in brief: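 Immortalized mouse pre-adipocytes differentiated with dexamethasone, IBMX, rosiglitazone and insulin, then insulin alone. Cells incubated 24 h in DMEM with 2% FBS plus inhibitor, then moved to DMEM with 2% BSA and given ³H-stearate at 37 °C for 30 min. Lysate counted by scintillation; values normalized to protein and expressed as % of untreated.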

Mus musculus [12] = experiment: Decrease in blood glucose level in fed ob/ob mouse at 40 mg/kg/day, po after 2 weeks; format: functional, organism-based
Method in brief: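 Male ob/ob mice given oral gavage daily for 6 weeks from 8 weeks old, n = 6 per group. Blood taken after 6 h fast before and after treatment; fed glucose taken at week 2. Glucose by meter on 3 μl whole blood, insulin by ultrasensitive ELISA, cholesterol, FFA and glycerol by colorimetric microplate assays.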

Mus musculus [13] = experiment: Inhibition of aP2 in 5-week old apoE -/- C57BL/6J mouse fed on western diet and 15 mg/kg/day, po drug simultaneously in early intervention study assessed as reduction of atherosclerotic lesion in en face aorta relative to control; format: functional; set-up: scale not given: the % may be the effect or the level left
Method in brief: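 Male Apoe⁻/⁻ C57BL/6J mice were fed a western diet (21% fat, 0.21% cholesterol) from 4–5 weeks of age. They were gavaged for 6 weeks with 15 mg kg⁻¹ d⁻¹ in vehicle (10% 1-methyl-2-pyrrolidone, 5% cremophor EL with ethanol, in water), starting at 5 weeks (early) or 12 weeks (late). Perfusion-fixed, pinned-out aortas were stained with Sudan IV and lesion area was quantified.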

Mus musculus [14] = experiment: Decrease in Mcp1 expression in ob/ob mouse adipose tissue at 40 mg/kg/day, po; format: functional, organism-based
Mus musculus [15] = experiment: Effect on glycerol level in 5-week old apoE-/- C57BL/6J mouse fed on western diet and administered with 15 mg/kg/day, po drug at 12 week in 12-18 week late intervention study; format: functional; method in brief: as §1
Macrophage = experiment: Reduction in total cholesterol ester content in mouse aP2+/+ macrophage cells at 25 uM relative to control; format: functional, cell-based
Mus musculus [16] = experiment: Increase in whole body glucose disposal and glucose infusion rate in ob/ob mouse at 40 mg/kg/day, po after 4 weeks by hyperinsulinemic-euglycaemic clamp studies; format: functional, organism-based
Method in brief: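 Clamps were run in ob/ob mice after 4 weeks of oral gavage at 40 mg kg⁻¹ d⁻¹ (vehicle n = 7, treated n = 9), with jugular catheters placed 4 days earlier. Insulin was infused at 12.5 mU kg⁻¹ min⁻¹, 25% glucose at variable rates held basal glycaemia, and ³H-glucose ran at 0.1 μCi min⁻¹. Clamp hepatic glucose production = whole-body uptake minus glucose infusion rate.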

Mus musculus [17] = experiment: Decrease in Scd1 expression in liver of ob/ob mouse at 40 mg/kg/day, po; format: functional, organism-based
Method in brief: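 Liver from male ob/ob mice gavaged daily for 6 weeks from 8 weeks of age, n = 6 per group. mRNA measured by SYBR Green real-time PCR: 95 °C 4 min, then 50 cycles of 95 °C 15 s, 58 °C 30 s, 72 °C 30 s. Normalized to 18s rRNA.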

THP-1 = experiment: Reduction of TNF expression in human THP1 cells expressing aP2 relative to control; format: functional, cell-based

CCc1c(-c2ccccc2)c(-c2ccccc2)nn1-c1ccccc1-c1cccc(OCC(=O)O)c1
Activity (Mus musculus [1]): Active
Activity (Mus musculus [2]): 8.59 µg/mL
Activity (Mus musculus [3]): 37 g
Activity (Mus musculus [4]): 0.5 ng/mL
Activity (Mus musculus [5]): Active
Activity (Mus musculus [6]): Active
Activity (Mus musculus [7]): Active
Activity [8]: Active
Activity (Mus musculus [9]): 58 mg/dL
Activity (Mus musculus [10]): Active
Activity (Mus musculus [11]): Active
Activity (Adipocyte): Active
Activity (Mus musculus [12]): Active
Activity (Mus musculus [13]): 52.6%
Activity (Mus musculus [14]): Active
Activity (Mus musculus [15]): 3.55 mM
Activity (Macrophage): Active
Activity (Mus musculus [16]): Active
Activity (Mus musculus [17]): Active
Activity (THP-1): Active
